Test results published in ChEMBL document CHEMBL3351454, “Design, synthesis, antimicrobial evaluation and molecular docking studies of some new thiophene, pyrazole and pyridone derivatives bearing sulfisoxazole moiety” (2014).
Converted amounts (≈) assume the structure as drawn.

What was measured:
Type in all cases: functional
Streptococcus pneumoniae [1] = experiment: Antimicrobial activity against Streptococcus pneumoniae RCMB 010010 assessed as inhibition zone at 5 mg/ml after 24 hrs; conditions: RCMB 010010, 24 h, read-out: IZ
In short: (§1)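 Agar diffusion on nutrient agar seeded with 10^6 CFU/mL bacteria. Filter-paper disks were loaded with 100 µL of a 5 mg/mL compound solution in DMF, with a DMF-only control. Incubation was 37 °C for 24 h. Inhibition zone in mm (mean ± SD, triplicate plates) was measured beyond the 6 mm diameter.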

Klebsiella pneumoniae [2] = experiment: Antimicrobial activity against Klebsiella pneumoniae RCMB 010093 assessed as absence of turbidity after 24 hrs; conditions: RCMB 010093, 24 h
In short: (§2)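 Broth microdilution in Müller–Hinton broth. DMF stocks at 1000 µg/mL were diluted in broth to give twofold serial dilutions over 500–0.007 µg/mL. Bacterial inoculum was about 10^6 CFU/mL in 96-well plates, sealed and incubated at 37 °C for 24 h in a humid chamber. MIC was taken as the lowest concentration with no visible turbidity. DMF and uninoculated-medium controls were included. Only compounds giving zones >10 mm were tested.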

Proteus vulgaris [3] = experiment: Antimicrobial activity against Proteus vulgaris RCMB 010085 assessed as inhibition zone at 5 mg/ml after 24 hrs; conditions: RCMB 010085, 24 h, read-out: IZ; in short: as §1
Bacillus subtilis [4] = experiment: Antimicrobial activity against Bacillis subtilis RCMB 010067 assessed as absence of turbidity after 24 hrs; conditions: RCMB 010067, 24 h; in short: as §2
[5] = test system: Syncephalastrum racemosum; experiment: Antifungal activity against Syncephalastrum racemosum RCMB 05922 assessed as absence of turbidity after 48 hrs; conditions: RCMB 05922, 48 h
Geotrichum candidum [6] = experiment: Antifungal activity against Geotrichum candidum RCMB 05097 assessed as absence of turbidity after 48 hrs; conditions: RCMB 05097, 48 h
In short: as §2, with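 “Sabouraud liquid medium.” for “Müller–Hinton broth.”, “Fungal” for “Bacterial”, “10^4” for “10^6”, “25” for “37”, “48” for “24”, “included.” for “included. Only compounds giving zones >10 mm were tested.”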

Aspergillus fumigatus [7] = experiment: Antifungal activity against Aspergillus fumigatus RCMB 02568 assessed as inhibition zone at 5 mg/ml after 48 hrs; conditions: RCMB 02568, 48 h, read-out: IZ
In short: (§3)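 Disk diffusion on nutrient agar seeded with 10^4 CFU/mL fungus. Sterile filter-paper disks carried 100 µL of a 5 mg/mL DMF solution, and DMF alone served as control. Plates were incubated at 25 °C for 48 h. Mean inhibition zone in mm ± SD was read beyond the 6 mm diameter, in triplicate.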

Escherichia coli [8] = experiment: Antimicrobial activity against Escherichia coli RCMB 010052 assessed as inhibition zone at 5 mg/ml after 24 hrs; conditions: RCMB 010052, 24 h, read-out: IZ; in short: as §1
[9] = test system: Staphylococcus epidermidis; experiment: Antimicrobial activity against Staphylococcus epidermidis RCMB 010024 assessed as inhibition zone at 5 mg/ml after 24 hrs; conditions: RCMB 010024, 24 h, read-out: IZ; in short: as §1
Proteus vulgaris [10] = experiment: Antimicrobial activity against Proteus vulgaris RCMB 010085 assessed as absence of turbidity after 24 hrs; conditions: RCMB 010085, 24 h; in short: as §2
Escherichia coli [11] = experiment: Antimicrobial activity against Escherichia coli RCMB 010052 assessed as absence of turbidity after 24 hrs; conditions: RCMB 010052, 24 h; in short: as §2
Bacillus subtilis [12] = experiment: Antimicrobial activity against Bacillis subtilis RCMB 010067 assessed as inhibition zone at 5 mg/ml after 24 hrs; conditions: RCMB 010067, 24 h, read-out: IZ; in short: as §1
Streptococcus pneumoniae [13] = experiment: Antimicrobial activity against Streptococcus pneumoniae RCMB 010010 assessed as absence of turbidity after 24 hrs; conditions: RCMB 010010, 24 h; in short: as §2
Aspergillus fumigatus [14] = experiment: Antifungal activity against Aspergillus fumigatus RCMB 02568 assessed as absence of turbidity after 48 hrs; conditions: RCMB 02568, 48 h
In short: as §2, with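 “Sabouraud liquid medium.” for “Müller–Hinton broth.”, “Fungal” for “Bacterial”, “10^4” for “10^6”, “25” for “37”, “48” for “24”, “included.” for “included. Only compounds giving zones >10 mm were tested.”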

Geotrichum candidum [15] = experiment: Antifungal activity against Geotrichum candidum RCMB 05097 assessed as inhibition zone at 5 mg/ml after 48 hrs; conditions: RCMB 05097, 48 h, read-out: IZ; in short: as §3
[16] = test system: Syncephalastrum racemosum; experiment: Antifungal activity against Syncephalastrum racemosum RCMB 05922 assessed as inhibition zone at 5 mg/ml after 48 hrs; conditions: RCMB 05922, 48 h, read-out: IZ
[17] = test system: Staphylococcus epidermidis; experiment: Antimicrobial activity against Staphylococcus epidermidis RCMB 010024 assessed as absence of turbidity after 24 hrs; conditions: RCMB 010024, 24 h; in short: as §2
Klebsiella pneumoniae [18] = experiment: Antimicrobial activity against Klebsiella pneumoniae RCMB 010093 assessed as inhibition zone at 5 mg/ml after 24 hrs; conditions: RCMB 010093, 24 h, read-out: IZ; in short: as §1

| MIC (Klebsiella pneumoniae [2]) [µg/mL] | MIC (Bacillus subtilis [4]) [µg/mL] | MIC [5] [µg/mL] | MIC (Geotrichum candidum [6]) [µg/mL] | MIC (Proteus vulgaris [10]) [µg/mL] | MIC (Escherichia coli [11]) [µg/mL] | MIC (Streptococcus pneumoniae [13]) [µg/mL] | MIC (Aspergillus fumigatus [14]) [µg/mL] | MIC [17] [µg/mL] | Structure (SMILES) | zone of inhibition at 5000 µg/mL (Streptococcus pneumoniae [1]) [mm] | zone of inhibition at 5000 µg/mL (Proteus vulgaris [3]) [mm] | zone of inhibition at 5000 µg/mL (Aspergillus fumigatus [7]) [mm] | zone of inhibition at 5000 µg/mL (Escherichia coli [8]) [mm] | zone of inhibition at 5000 µg/mL [9] [mm] | zone of inhibition at 5000 µg/mL (Bacillus subtilis [12]) [mm] | zone of inhibition at 5000 µg/mL (Geotrichum candidum [15]) [mm] | zone of inhibition at 5000 µg/mL [16] [mm] | zone of inhibition at 5000 µg/mL (Klebsiella pneumoniae [18]) [mm] |
| --- | --- | --- | --- | --- | --- | --- | --- | --- | --- | --- | --- | --- | --- | --- | --- | --- | --- | --- |
| 0.98 (≈ 2.46 µM) | 0.06 (≈ 0.151 µM) | 1.95 (≈ 4.89 µM) | 0.24 (≈ 0.602 µM) | 1.85 (≈ 4.64 µM) | 0.98 (≈ 2.46 µM) | 0.12 (≈ 0.301 µM) | 0.24 (≈ 0.602 µM) | 0.98 (≈ 2.46 µM) | Cc1cc(C)n(-c2ccc(S(=O)(=O)Nc3onc(C)c3C)cc2)c(=O)c1C#N | 23.8 | 19.5 | 22.9 | 20.9 | 21.4 | 25.3 | 23.1 | 20.3 | 21.4 |
| 15.6 (≈ 33.7 µM) | 3.9 (≈ 8.41 µM) | 62.5 (≈ 135 µM) | 31.2 (≈ 67.4 µM) | 3.9 (≈ 8.41 µM) | 15.6 (≈ 33.7 µM) | 16.6 (≈ 35.9 µM) | 62.5 (≈ 135 µM) | 7.81 (≈ 16.8 µM) | CNc1sc(C(C)=O)c(N)c1C(=O)Nc1ccc(S(=O)(=O)Nc2onc(C)c2C)cc1 | 16.6 | 18.2 | 15.8 | 17.1 | 18.7 | 19.1 | 16.4 | 14.1 | 16.9 |
